Active and inactive are the calls of the source. The calls are words filed in the database; no cut-off is given here.
Experiments:
Type in all cases: cell-based
[1] = biological target: T1, Protein cereblon/Tyrosine-protein kinase BTK (Homo sapiens, UniProt Q06187+Q96SW2); test: PROTAC activity at BTK/CRBN protein protein interaction in human Ramos cell assessed as degradation of BTK incubated for 17 hrs measured by Western blot analysis
In short: (§1)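 Ramos or JeKo-1 cells (2 × 10^6 per well) were exposed for 17 h to 3000–0.15 nM PROTAC in 3-fold steps. Cells were lysed and analysed by western blot, with BTK normalised to β-actin. DC50 and Dmax come from the dose-response; DC50 is the mean ± SD of two independent experiments.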
Target sequence in this assay (Q06187 whole entry): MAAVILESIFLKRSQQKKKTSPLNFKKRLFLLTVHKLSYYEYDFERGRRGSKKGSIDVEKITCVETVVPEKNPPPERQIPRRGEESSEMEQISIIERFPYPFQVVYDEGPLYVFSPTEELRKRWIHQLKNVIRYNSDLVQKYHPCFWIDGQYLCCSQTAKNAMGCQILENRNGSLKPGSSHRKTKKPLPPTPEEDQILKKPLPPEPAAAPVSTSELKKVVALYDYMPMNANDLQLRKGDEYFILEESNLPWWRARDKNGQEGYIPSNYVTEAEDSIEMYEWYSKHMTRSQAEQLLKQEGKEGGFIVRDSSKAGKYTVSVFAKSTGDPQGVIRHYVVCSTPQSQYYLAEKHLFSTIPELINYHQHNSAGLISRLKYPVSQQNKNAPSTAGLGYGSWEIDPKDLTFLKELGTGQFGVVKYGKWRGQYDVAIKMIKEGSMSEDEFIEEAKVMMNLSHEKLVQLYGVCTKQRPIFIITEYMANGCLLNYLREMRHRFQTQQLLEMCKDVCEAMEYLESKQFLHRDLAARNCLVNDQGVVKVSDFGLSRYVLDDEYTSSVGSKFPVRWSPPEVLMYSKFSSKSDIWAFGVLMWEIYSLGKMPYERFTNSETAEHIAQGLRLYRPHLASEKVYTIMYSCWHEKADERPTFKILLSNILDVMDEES
Target sequence in this assay (Q96SW2 whole entry): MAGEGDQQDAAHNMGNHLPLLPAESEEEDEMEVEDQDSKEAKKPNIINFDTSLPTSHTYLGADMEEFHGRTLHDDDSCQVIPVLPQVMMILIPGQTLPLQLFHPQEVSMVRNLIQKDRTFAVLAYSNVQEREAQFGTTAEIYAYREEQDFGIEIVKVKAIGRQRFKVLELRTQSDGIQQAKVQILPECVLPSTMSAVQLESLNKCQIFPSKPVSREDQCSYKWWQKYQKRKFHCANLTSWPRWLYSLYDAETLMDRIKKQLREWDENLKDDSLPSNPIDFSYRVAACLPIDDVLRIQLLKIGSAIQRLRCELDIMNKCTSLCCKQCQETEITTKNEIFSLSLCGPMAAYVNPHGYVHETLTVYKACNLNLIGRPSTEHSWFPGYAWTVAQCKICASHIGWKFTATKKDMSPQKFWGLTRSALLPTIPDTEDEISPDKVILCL

[2] = biological target: T1, Protein cereblon/Tyrosine-protein kinase BTK; test: PROTAC activity at BTK/CRBN protein protein interaction in human JeKo-1 cell assessed as degradation of BTK incubated for 17 hrs measured by Western blot analysis; in short: as §1
Target sequence in this assay (Q06187 whole entry): as the sequence (Q06187 whole entry) above
Target sequence in this assay (Q96SW2 whole entry): as the sequence (Q96SW2 whole entry) above

[3] = biological target: T1, Protein cereblon/Tyrosine-protein kinase BTK; test: PROTAC activity at BTK/CRBN protein protein interaction in human JeKo-1 cell assessed as degradation of BTK incubated for 17 hrs measured by Western blot analysis relative to control; in short: as §1
Target sequence in this assay (Q06187 2-659 limits assumed): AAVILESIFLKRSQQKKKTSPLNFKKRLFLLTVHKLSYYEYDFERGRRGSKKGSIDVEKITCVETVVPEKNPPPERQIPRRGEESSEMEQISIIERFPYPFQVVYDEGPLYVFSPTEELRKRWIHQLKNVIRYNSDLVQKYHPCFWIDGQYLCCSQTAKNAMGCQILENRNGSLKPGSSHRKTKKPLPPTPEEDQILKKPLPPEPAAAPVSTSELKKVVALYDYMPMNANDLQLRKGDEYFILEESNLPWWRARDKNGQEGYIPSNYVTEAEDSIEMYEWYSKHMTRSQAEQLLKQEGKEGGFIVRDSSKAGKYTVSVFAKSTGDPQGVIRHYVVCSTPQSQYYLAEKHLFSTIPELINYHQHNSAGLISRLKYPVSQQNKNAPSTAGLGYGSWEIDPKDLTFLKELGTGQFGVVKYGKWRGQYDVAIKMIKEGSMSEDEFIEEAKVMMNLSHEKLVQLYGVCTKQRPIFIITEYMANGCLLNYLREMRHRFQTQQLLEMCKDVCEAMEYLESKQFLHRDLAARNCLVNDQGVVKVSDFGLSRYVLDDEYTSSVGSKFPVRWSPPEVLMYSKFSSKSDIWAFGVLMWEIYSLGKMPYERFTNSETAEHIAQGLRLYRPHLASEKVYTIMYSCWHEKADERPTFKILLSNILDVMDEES
Target sequence in this assay (Q96SW2 whole entry partner): as the sequence (Q96SW2 whole entry) above

[4] = biological target: Tyrosine-protein kinase CSK (Homo sapiens) (UniProt P41240); test: Degradation of CSK in human TMD8 cells by measuring protein level at 111 nM for 6 hrs using label free proteomic analysis
Tyrosine-protein kinase CSK (Homo sapiens), sequence (P41240 2-450 limits assumed): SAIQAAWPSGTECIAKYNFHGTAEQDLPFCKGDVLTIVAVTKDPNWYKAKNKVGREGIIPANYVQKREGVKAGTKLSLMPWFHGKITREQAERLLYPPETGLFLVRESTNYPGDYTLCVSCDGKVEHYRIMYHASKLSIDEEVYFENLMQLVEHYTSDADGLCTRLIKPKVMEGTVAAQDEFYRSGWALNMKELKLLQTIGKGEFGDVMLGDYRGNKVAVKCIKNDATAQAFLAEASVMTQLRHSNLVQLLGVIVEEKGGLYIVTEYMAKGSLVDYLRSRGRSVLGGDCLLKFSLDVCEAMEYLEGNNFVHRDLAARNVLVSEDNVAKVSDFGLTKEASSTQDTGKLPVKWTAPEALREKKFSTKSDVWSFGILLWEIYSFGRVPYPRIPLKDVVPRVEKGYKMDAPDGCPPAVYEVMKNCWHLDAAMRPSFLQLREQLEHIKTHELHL
In short: (§2)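 TMD8 cells (2 × 10^6) given 111 nM or DMSO for 6 h in duplicate. Lysed in 5% SDS/50 mM TEAB pH 8.5. 200 μg protein reduced (10 mM DTT, 55 °C, 30 min), alkylated (50 mM iodoacetamide), S-Trap processed, then LC-MS/MS. Label-free matched-peptide quantitation against DMSO, human UniProt; Benjamini–Hochberg-corrected p-values.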

[5] = biological target: Tyrosine-protein kinase FRK (Homo sapiens) (UniProt P42685); test: Degradation of FRK in human TMD8 cells by measuring protein level at 111 nM for 6 hrs using label free proteomic analysis; in short: as §2
Tyrosine-protein kinase FRK (Homo sapiens), sequence (P42685 whole entry): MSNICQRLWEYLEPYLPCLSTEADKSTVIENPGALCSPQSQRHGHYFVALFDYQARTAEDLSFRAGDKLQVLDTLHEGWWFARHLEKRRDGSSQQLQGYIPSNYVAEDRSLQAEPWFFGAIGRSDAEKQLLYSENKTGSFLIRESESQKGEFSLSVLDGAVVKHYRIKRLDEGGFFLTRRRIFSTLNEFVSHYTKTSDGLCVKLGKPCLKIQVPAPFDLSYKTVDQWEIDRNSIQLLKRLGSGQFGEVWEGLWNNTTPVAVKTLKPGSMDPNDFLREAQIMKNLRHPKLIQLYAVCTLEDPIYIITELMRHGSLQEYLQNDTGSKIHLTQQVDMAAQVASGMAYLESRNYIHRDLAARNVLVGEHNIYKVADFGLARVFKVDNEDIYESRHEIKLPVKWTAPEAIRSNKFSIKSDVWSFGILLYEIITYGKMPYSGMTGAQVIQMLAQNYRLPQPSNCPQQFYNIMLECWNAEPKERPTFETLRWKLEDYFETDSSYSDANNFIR

[6] = biological target: Tyrosine-protein kinase Lyn (Homo sapiens) (UniProt P07948); test: Degradation of LYN in human TMD8 cells by measuring protein level at 111 nM for 6 hrs using label free proteomic analysis; in short: as §2
Tyrosine-protein kinase Lyn (Homo sapiens), sequence (P07948 2-512 limits assumed): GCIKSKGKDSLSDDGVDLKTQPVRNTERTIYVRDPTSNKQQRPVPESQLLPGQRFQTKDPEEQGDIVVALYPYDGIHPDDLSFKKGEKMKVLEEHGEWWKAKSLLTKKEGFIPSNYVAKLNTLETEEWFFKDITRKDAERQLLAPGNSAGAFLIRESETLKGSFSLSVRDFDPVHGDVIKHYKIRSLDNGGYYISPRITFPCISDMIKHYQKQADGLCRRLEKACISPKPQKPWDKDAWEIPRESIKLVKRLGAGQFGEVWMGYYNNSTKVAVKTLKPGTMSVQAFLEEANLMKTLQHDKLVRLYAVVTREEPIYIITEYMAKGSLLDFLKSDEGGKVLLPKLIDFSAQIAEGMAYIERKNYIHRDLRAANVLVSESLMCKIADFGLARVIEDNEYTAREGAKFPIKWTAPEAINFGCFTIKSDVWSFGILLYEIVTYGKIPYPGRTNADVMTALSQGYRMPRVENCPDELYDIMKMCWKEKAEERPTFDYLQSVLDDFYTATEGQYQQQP

[7] = biological target: T2, Tyrosine-protein kinase BAZ1B (Homo sapiens) (UniProt Q9UIG0); test: Degradation of BAZ1B in human TMD8 cells by measuring protein level at 111 nM for 6 hrs using label free proteomic analysis; in short: as §2
T2 sequence (whole entry): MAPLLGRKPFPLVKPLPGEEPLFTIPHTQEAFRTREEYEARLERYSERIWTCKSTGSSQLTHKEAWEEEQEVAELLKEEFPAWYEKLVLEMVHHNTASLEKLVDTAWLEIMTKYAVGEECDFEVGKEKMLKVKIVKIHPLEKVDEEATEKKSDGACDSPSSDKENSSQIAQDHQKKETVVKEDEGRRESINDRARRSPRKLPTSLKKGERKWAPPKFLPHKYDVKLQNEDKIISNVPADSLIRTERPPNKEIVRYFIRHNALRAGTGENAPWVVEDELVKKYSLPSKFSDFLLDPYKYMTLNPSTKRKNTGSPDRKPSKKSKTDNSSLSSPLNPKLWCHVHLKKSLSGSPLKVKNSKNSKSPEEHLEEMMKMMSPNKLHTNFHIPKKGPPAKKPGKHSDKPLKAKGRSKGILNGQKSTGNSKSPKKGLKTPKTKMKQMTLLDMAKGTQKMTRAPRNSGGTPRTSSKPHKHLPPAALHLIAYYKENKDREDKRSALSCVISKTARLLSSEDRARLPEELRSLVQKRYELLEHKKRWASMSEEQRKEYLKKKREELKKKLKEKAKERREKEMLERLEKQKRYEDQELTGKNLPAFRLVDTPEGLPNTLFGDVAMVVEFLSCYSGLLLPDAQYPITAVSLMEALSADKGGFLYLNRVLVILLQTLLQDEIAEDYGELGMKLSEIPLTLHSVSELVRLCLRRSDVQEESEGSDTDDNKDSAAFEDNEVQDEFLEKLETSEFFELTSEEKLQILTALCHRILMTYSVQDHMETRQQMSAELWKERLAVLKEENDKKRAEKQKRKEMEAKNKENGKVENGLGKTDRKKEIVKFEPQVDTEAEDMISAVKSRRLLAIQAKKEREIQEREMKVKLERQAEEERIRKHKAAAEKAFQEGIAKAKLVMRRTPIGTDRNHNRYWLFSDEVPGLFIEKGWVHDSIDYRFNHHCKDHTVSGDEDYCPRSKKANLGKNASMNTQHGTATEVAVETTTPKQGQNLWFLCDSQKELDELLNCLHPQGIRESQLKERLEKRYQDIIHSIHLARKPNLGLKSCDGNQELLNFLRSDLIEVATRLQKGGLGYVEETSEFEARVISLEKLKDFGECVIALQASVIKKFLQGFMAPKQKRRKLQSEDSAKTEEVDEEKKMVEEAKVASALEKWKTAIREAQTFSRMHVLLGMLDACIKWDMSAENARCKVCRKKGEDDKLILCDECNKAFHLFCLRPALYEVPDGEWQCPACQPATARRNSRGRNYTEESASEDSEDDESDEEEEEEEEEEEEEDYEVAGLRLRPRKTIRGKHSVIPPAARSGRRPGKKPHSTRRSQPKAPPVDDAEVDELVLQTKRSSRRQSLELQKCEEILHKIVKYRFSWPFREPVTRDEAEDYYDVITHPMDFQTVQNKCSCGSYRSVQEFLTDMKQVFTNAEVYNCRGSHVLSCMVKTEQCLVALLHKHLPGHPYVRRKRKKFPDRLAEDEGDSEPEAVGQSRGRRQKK

[8] = biological target: DNA-binding protein Ikaros (Homo sapiens) (UniProt Q13422); test: Degradation of IKZF1 in human TMD8 cells by measuring protein level at 111 nM for 6 hrs using label free proteomic analysis; in short: as §2
DNA-binding protein Ikaros (Homo sapiens), sequence (Q13422 whole entry): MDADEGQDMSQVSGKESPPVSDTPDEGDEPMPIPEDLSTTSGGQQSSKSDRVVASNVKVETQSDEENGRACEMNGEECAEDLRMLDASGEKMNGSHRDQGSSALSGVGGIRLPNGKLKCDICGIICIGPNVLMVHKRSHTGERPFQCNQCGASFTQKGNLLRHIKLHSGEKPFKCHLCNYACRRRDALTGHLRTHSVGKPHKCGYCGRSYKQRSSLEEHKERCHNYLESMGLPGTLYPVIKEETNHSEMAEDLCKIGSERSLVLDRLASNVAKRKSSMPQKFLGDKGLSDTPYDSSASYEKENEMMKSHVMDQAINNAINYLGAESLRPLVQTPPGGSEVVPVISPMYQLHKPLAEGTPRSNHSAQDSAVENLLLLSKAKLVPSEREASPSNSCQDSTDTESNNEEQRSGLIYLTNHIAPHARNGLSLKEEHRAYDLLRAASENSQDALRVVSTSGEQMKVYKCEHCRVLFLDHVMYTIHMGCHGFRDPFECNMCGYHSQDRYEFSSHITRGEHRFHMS

[9] = biological target: Eukaryotic peptide chain release factor GTP-binding subunit ERF3A (Homo sapiens) (UniProt P15170); test: Degradation of […] in human TMD8 cells by measuring protein level at 111 nM for 6 hrs using label free proteomic analysis; in short: as §2
Eukaryotic peptide chain release factor GTP-binding subunit ERF3A (Homo sapiens), sequence (P15170 whole entry): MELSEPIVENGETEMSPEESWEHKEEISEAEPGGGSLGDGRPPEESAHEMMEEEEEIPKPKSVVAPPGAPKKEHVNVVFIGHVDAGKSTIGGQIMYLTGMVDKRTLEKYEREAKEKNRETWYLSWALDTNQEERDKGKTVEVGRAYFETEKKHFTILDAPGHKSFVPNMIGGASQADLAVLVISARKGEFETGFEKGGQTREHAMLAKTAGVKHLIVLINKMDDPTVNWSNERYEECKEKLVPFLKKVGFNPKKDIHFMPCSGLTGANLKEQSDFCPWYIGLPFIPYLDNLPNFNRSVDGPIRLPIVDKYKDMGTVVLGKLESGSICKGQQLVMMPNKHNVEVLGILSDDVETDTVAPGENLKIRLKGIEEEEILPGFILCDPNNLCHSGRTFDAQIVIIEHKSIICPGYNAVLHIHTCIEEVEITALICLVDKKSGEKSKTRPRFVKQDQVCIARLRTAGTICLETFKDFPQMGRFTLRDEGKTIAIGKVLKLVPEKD

DC50 [1] [nM] | DC50 [2] [nM] | Emax [3] [%] | Activity [4] | Activity [5] | Activity [6] | Activity [7] | Activity [8] | Activity [9] | Structure (SMILES)
0.5 | 0.6 | 95.7 | inactive | inactive | inactive | inactive | Active | inactive | C[C@H]1CN(C(=O)CNc2cccc3c2C(=O)N(C2CCC(=O)NC2=O)C3=O)CCN1c1ccc(Nc2cc(-c3ccnc(N4CCn5c(cc6c5CC(C)(C)C6)C4=O)c3CO)cn(C)c2=O)nc1 (stereo partly drawn)
1.7 | 3.1 | 97 | inactive | inactive | inactive | inactive | inactive | inactive | C[C@H]1CN(C(=O)COc2cccc3c2C(=O)N(C2CCC(=O)NC2=O)C3=O)CCN1c1ccc(Nc2cc(-c3ccnc(N4CCn5c(cc6c5CC(C)(C)C6)C4=O)c3CO)cn(C)c2=O)nc1 (stereo partly drawn)

Source: ChEMBL document CHEMBL5338787, “Discovery of Novel Bruton's Tyrosine Kinase PROTACs with Enhanced Selectivity and Cellular Efficacy” (J Med Chem, 2023)
